Most compounds without a hit are left out; they make up all but 4.1% or so of the library.
FID counter: fluorescent intercalator displacement, NS3 helicase counter-screen; inhibition, % at 7.9 µM; AID 1845; 290,000 tested, 0.17% active; DNA fluorescent intercalator displacement, fluorescence; in the data active = inhibition above about 37%;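 also: higher means more ethidium bromide displaced from hairpin DNA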
MEKK2mut PB1 HTS: signal of MEK5 binding to mutant human MEKK2 PB1 domain | bead flow cytometry, Alexa488-MEK5 binding to MEKK2 mutant | percent response, % at 10 µM | 290,000 tested, 0.35% active | AID 1530; in the data active = percent response above about 24%, passing the limit was not always enough
MEKK2 WT-MEK5: raises or lowers MEK5 binding to wildtype human MEKK2 PB1 domain. Q9Y2U5. bead flow cytometry, Alexa488-MEK5 binding to MEKK2 WT; actives lie on both sides. binding response (% of control), % at 10 µM. 290,000 tested, 1.1% active. AID 1531; in the data active = binding response below about 67% or above about 130%
T cruzi inh: blocks replication of Trypanosoma cruzi; T. cruzi beta-gal in NIH3T3, luminescence, 90 h; inhibition, % (concentration not given with the values); 300,000 tested, 1.4% active;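 active = mean inhibition across valid replicates above about 55%, limit read from the data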;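 also: signal also drops with host cell toxicity which is not excluded here; higher percent means less beta-gal luminescence so fewer parasites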
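System – NIH/3T3 host cells with β-galactosidase reporter T. cruzi · Doses – single 50 nL compound addition per well in DMSO · Reagent – 5000 T. cruzi trypomastigotes/well · Medium – Low-serum DMEM with 2% FBS · Timing – ≥90 h infection period, 3 h prior cell attachment · Evaluation – parasite load inhibition, % · Technique – GalScreen luminescence, 60 min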
MEKK3 PB1 HTS: raises or lowers MEK5 binding to the human MEKK3 PB1 domain. 290,000 tested, 1.4% active. bead-based flow cytometry, Alexa488-MEK5 binding to MEKK3; actives lie on both sides; 0 = blocked by unlabeled MEK5, 100 = vehicle. binding response (% of control), % at 10 µM;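 active = binding response more than 3 SD above or below the average of its plate-row segment, actives on both sides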;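 also: Alexa488 bead fluorescence after subtracting the streptavidin-only scavenger bead signal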
Target sequence (Q99759 whole entry, looked up, the tested form may be a part): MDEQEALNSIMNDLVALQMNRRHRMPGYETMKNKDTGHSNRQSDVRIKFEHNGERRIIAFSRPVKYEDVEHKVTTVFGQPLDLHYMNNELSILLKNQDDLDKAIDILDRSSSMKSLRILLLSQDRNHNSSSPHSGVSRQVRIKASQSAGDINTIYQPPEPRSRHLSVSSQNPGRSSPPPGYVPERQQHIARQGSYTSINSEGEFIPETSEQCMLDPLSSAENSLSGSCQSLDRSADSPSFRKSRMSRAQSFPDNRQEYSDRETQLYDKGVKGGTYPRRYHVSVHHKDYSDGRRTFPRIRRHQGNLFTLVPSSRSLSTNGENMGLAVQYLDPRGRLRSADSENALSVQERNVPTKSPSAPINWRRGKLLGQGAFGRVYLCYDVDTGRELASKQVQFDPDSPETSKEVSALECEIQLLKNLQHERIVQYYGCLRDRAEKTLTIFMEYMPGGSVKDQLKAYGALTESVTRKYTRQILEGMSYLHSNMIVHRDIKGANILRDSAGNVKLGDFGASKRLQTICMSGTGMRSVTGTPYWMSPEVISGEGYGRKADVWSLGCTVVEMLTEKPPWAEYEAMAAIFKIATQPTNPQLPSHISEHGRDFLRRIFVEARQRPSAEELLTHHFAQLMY
HCV NS3 hel inh: HCV NS3 helicase inhibition; 290,000 tested, 0.56% active; NS3 helicase DNA unwinding, Cy5 molecular beacon fluorescence; inhibition, % at 10.9 µM;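 active = inhibition above the mean of all tested compounds plus 3 SD, set per campaign, cut at about 35% in these data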
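Material: hepatitis C virus NS3 helicase domain fragment enzyme; measured by: Cy5 fluorescence, 0 and 60 min reads; control set: DMSO and thioflavine S; incubation: 60 min unwinding reaction at 25 °C after ATP addition; read-out basis: % inhibition from 60/0 min fluorescence ratio, DMSO 0%, thioflavine S 100%; repeats: singlicate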
MEKK2wt confirm: raises or lowers MEK5 binding to wildtype human MEKK2, retest; shares compounds with MEKK3 PB1 HTS; binding response (% of control), % at 10 µM; AID 1892; 5,900 tested, 2.4% active; bead flow cytometry, Alexa488-MEK5 binding to MEKK2 WT; actives lie on both sides; in the data active = binding response below about 16% or above about 210%; inactive = in between
MEKK2mut confirm: signal of MEK5 binding to mutant human MEKK2, retest; shares compounds with MEKK3 PB1 HTS; bead flow cytometry, Alexa488-MEK5 binding to MEKK2 mutant; percent response, % at 10 µM; 5,900 tested, 2% active; AID 1893; in the data active = percent response mostly above about 71%, no sharp cut-off; inactive = mostly below about 38%;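 also: higher means compound restores mutant binding toward wildtype level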
MEKK3 confirm: confirmation of inhibitors of MEK5 binding to human MEKK3. shares compounds with MEKK3 PB1 HTS. bead flow cytometry, Alexa488-MEK5 binding to MEKK3; stronger effect = lower value. binding response (% of control), % at 10 µM. 5,900 tested, 1.8% active;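 active = binding response below 72% of control, or above a set upper limit, though filed actives all read lower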
Each line names hits and unclear results; the compound was inactive in the other large screens (follow-up assays come after a bar, where shown); [ ] = another dose, or the depositor's remark.

O=C(CNCCC1=CCCCC1)Nc1ccc(N2CCCCCC2)cc1	MEKK2 WT-MEK5 188 | MEKK2wt confirm inactive | MEKK2mut confirm inactive | MEKK3 confirm inactive
Cn1nc(-c2ccc(C(=O)N3CCN(Cc4ccccc4)CC3)cc2)c2ccccc2c1=O	MEKK2 WT-MEK5 57.0[inhibitor], MEKK3 PB1 HTS 52.0[inhibitor] | MEKK2wt confirm inactive | MEKK2mut confirm inactive | MEKK3 confirm inactive
CC1=CC(C)(C)N(C(=O)c2ccccc2)c2ccccc21	none
COc1ccc(-c2cc(C(F)(F)F)n3nc(C(=O)NCc4ccco4)c(Cl)c3n2)cc1	MEKK2 WT-MEK5 30.0[inhibitor] | MEKK2wt confirm inactive | MEKK2mut confirm inactive | MEKK3 confirm inactive
O=C(Cn1cnc2c(nnn2Cc2ccc(F)cc2)c1=O)Nc1ccc2c(c1)OCCO2	none
O=C1C(=O)N(CCN2CCOCC2)C(c2ccccc2F)/C1=C(\O)c1ccc(S(=O)(=O)N2CCOCC2)cc1 (stereo not drawn)	none
NCCNc1ccc(C(=O)N2c3ccccc3Sc3ccccc32)cc1[N+](=O)[O-]	MEKK2mut PB1 HTS 37.0, MEKK2 WT-MEK5 182.0 | MEKK2wt confirm inactive | MEKK2mut confirm inactive | MEKK3 confirm inactive
O=C(CCCn1c(=O)[nH]c2ccsc2c1=O)Nc1ccc(F)cc1	MEKK3 PB1 HTS 54.0[inhibitor] | MEKK2wt confirm inactive | MEKK2mut confirm inactive | MEKK3 confirm inactive
O=C(NC(=S)Nc1cccc(S(=O)(=O)NC2=NCCC2)c1)c1cc(-c2ccco2)nc2ccccc12	none
COc1cc2ccc3c(CCN(C)C)cc(OC)c(OC)c3c2cc1OC	none
COC(=O)C1CCN(CCCOc2ccc(CN3CCN(c4ccc([N+](=O)[O-])cc4)CC3)cc2)CC1	FID counter 47, MEKK2 WT-MEK5 141 | MEKK2wt confirm inactive | MEKK2mut confirm inactive | MEKK3 confirm inactive
COc1ccc(NC(=O)Nc2nnc(-c3ccccc3SCc3ccccc3)s2)cc1	MEKK3 PB1 HTS 122 | MEKK2wt confirm inactive | MEKK2mut confirm inactive | MEKK3 confirm inactive
O=C1/C(=C/c2cccnc2)SC(=S)N1N1CCOCC1	none
O=C(c1ccccc1)N(C1=NCCCCS1)c1ccccc1	none
Cc1ccc(N=c2c([N+](=O)[O-])nn(-c3ccc4c(c3)OCCO4)n2O)cc1F	T cruzi inh inconclusive
COc1ccc(/C=N/NC(=O)CCc2n[nH]c(=O)[nH]c2=O)cc1OC	MEKK3 PB1 HTS 129 | MEKK2wt confirm inactive | MEKK2mut confirm inactive | MEKK3 confirm inactive

Bioassay records deposited in PubChem BioAssay by several laboratories.
